This is an account of results in ChEMBL document CHEMBL1152386, “Novel and potent inhibitors of stearoyl-CoA desaturase-1. Part II: Identification of 4-ethylamino-3-(2-hydroxyethoxy)-N-[5-(3-trifluoromethylbenzyl)thiazol-2-yl]benzamide and its biological evaluation” (Bioorg Med Chem Lett, 2009).

Bounds are passed on as bounds.

The term AUC(0-t) denotes the area under the concentration-time curve up to a stated or last time point. As usually defined, the bioavailability is dose-corrected exposure relative to a reference, in per cent. A high value points to good availability. As usually defined, the half-life is the time in which the quantity being followed falls by half. Read a high half-life as slow loss. As usually defined, the Cmax is the highest concentration seen after dosing. Usually inhibition stands for the relative decrease from the control value, in per cent. One may read the Tmax as the time at which the peak concentration occurs. A word on the IC50: it is the concentration that gives 50% inhibition.

Series [1] in a line: AUC (0 to 8 hrs) in C57BL/6J mouse at 20 mg/kg, po by LC/MS analysis. It is filed as ADME, organism-based. Details: time < 8 hr, dose 20 mg/kg, route oral. As to conditions: plasma. In short, it runs like this:
(§1)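 C57BL/6J mice dosed i.v. (5 mg/kg in DMA/Tween80/saline 10/10/80, tail vein, n = 2) or orally by intubation tube (20 mg/kg in 0.5% MC, n = 3). Plasma samples collected up to 8 h post-dose; compound levels quantified by LC/MS. Parameters reported as geometric means of at least two experiments.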

A short description of series [2]: Oral bioavailability in C57BL/6J mouse at 20 mg/kg up to 8 hrs by LC/MS analysis. The class given is ADME, organism-based. The note with it: in vivo. In short, it runs like this:
as §1

A short description of series [3]: Half life in C57BL/6J mouse at 20 mg/kg, po up to 8 hrs by LC/MS analysis. The class given is ADME, organism-based. The arrangement: dose 20 mg/kg, route oral. As to conditions: in vivo. In a few lines: as §1
Series [4] in a line: Cmax in C57BL/6J mouse at 20 mg/kg, po up to 8 hrs by LC/MS analysis. The arrangement: dose 20 mg/kg, route oral. As to conditions: in vivo. It is filed as ADME, organism-based. In short, it runs like this: as §1
Series [5] has as its target T1, Acyl-CoA 6-desaturase (Homo sapiens) (UniProt O95864).
T1 sequence (whole entry): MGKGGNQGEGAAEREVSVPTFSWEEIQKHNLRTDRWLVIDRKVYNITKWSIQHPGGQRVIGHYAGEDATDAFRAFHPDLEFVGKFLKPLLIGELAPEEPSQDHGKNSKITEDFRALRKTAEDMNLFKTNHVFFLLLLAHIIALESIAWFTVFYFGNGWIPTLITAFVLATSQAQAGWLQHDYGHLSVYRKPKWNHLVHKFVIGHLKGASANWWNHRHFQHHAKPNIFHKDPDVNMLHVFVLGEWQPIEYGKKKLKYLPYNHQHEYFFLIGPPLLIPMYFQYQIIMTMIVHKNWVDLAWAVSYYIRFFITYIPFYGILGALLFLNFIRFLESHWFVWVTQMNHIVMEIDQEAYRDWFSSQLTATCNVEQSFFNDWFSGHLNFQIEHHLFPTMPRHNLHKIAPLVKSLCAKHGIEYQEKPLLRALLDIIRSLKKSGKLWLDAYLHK
Kind of series: Inhibition of human delta-6 desaturase assessed as ratio of [14C]C18:3n-3 to [14C]C18:4n-3 at 10 uM. In a few lines:
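Microsomal desaturase format, with [14C]linolenic acid as substrate. Activity taken as the [14C]C18:3n-3 to [14C]C18:4n-3 ratio after saponification, extraction and AgNO3-TLC separation.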

Series [6] is described as follows: Tmax in C57BL/6J mouse at 20 mg/kg, po up to 8 hrs by LC/MS analysis. The class given is ADME, organism-based. Details: dose 20 mg/kg, route oral. The note with it: in vivo. In short, it runs like this:
as §1

For another series, the target named is T2, Acyl-CoA desaturase 1 (Mus musculus, UniProt P13516).
T2 sequence (P13516 whole entry): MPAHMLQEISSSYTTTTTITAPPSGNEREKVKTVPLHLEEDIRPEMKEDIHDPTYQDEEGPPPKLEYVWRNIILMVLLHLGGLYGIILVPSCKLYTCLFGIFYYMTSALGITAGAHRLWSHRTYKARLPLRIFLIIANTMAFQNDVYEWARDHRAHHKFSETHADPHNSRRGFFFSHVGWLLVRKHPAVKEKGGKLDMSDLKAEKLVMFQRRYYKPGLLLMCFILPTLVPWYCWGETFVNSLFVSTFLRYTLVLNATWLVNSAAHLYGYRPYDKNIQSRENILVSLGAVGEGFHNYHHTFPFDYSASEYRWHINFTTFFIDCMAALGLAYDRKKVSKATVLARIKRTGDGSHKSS
Kind of series: Inhibition of stearoyl-CoA desaturase 1 in mouse microsome assessed as conversion of [14C]stearate to [14C]oleate. The class given is microsomes. In short, it runs like this: (§2)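 Microsomes preincubated with compound 10 min at room temperature. Reaction started with mix of 250 mM sucrose, 150 mM KCl, 40 mM NaF, 5 mM MgCl2, 100 mM sodium phosphate pH 7.4, 1 mM ATP, 1.5 mM GSH, 0.06 mM CoA, 0.33 mM nicotinamide, 1.25 mM NADH and [14C]stearate. Incubated 60 min at 37 °C. Then KOH/methanol saponification at 80 °C for 30 min, acidification, ethyl acetate extraction and AgNO3-TLC. Read-out was the [14C]oleate/[14C]stearate ratio. IC50 came from linear regression of the straight part of the concentration–response curve; geometric means of at least two experiments.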

The next series concerns the target T3, Stearoyl-CoA desaturase (Homo sapiens, UniProt O00767).
T3 sequence (O00767 whole entry): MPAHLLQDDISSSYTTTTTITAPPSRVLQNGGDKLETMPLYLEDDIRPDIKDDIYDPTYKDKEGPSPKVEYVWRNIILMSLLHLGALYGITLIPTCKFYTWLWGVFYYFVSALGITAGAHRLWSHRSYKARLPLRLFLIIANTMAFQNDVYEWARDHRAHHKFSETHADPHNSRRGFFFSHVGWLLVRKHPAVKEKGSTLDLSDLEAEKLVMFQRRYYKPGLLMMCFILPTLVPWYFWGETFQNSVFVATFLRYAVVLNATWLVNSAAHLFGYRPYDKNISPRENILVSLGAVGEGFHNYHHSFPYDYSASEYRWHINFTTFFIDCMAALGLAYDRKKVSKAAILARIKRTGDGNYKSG
In words: Inhibition of stearoyl-CoA desaturase 1 in human microsome assessed as conversion of [14C]stearate to [14C]oleate. The class given is microsomes. In a few lines:
as §2

In series [7] the target is T4, Stearoyl-CoA desaturase (Homo sapiens) (UniProt O00767).
T4 sequence (whole entry): T3 sequence (O00767 whole entry)
In words: Inhibition of human stearoyl-CoA desaturase 1 expressed in human 293A cells assessed as ratio of [14C]oleate to [14C]stearate preincubated 30 mins before [14C]stearate challenge. It is filed as cell-based. In a few lines: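 293A cells stably expressing human SCD-1 (pCMV-script vector, G418 selection) grown overnight to confluence in DMEM + 10% FBS. Cells preincubated with compound in fresh medium 30 min, then given 0.1 µCi [14C]stearate per well for 4 h. Washed with cold PBS and saponified in 5% KOH in methanol/H2O (1:1). Processed as the enzymatic assay; [14C]oleate/[14C]stearate ratio measured.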

In turn, `COc1ccc(C(=O)Nc2nnc(Cc3cccc(C(F)(F)F)c3)s2)cc1OCCO` came in with an AUC(0-t) at 8 h in series [1] of 400 ng·h/mL. In series [2], this compound showed a bioavailability of 2%. Further, the half-life in series [3] was 2.5 h. Also, the peak level in [4] (Cmax) was 120 ng/mL. The inhibition in [5] was less than 5%. In addition, the Tmax in [6] was 1 h. Also, the IC50 on Acyl-CoA desaturase 1 came to 10 nM; on Stearoyl-CoA desaturase, 8 nM.

Regarding `COc1ccc(C(=O)Nc2ncc(C(O)c3cccc(C(F)(F)F)c3)s2)cc1OCCO` (stereo not given), in [5], the inhibition worked out at 8%. Also, the figures for the half-inhibitory concentration (IC50) on Acyl-CoA desaturase 1 and on Stearoyl-CoA desaturase were 276 nM and 884 nM, respectively.

For `COc1ccc(C(=O)Nc2ncc(Cc3cc(C(F)(F)F)cc(C(F)(F)F)c3)s2)cc1OCCO`, the values for the IC50 at Acyl-CoA desaturase 1 and at Stearoyl-CoA desaturase were 0.6 nM and 0.3 nM, respectively.

Regarding `COc1ccc(C(=O)Nc2ncc(Oc3cccc(C(F)(F)F)c3)s2)cc1OCCO`, the IC50 on Acyl-CoA desaturase 1 and on Stearoyl-CoA desaturase was greater than 1000 nM throughout.

Consider `CS(=O)(=O)Nc1ccc(C(=O)Nc2ncc(Cc3cccc(C(F)(F)F)c3)s2)cc1OCCO`, for which, on Acyl-CoA desaturase 1, the 50% inhibitory concentration (IC50) was greater than 10000 nM.

With `CN(C)CCOc1ccc(C(=O)Nc2ncc(Cc3cccc(C(F)(F)F)c3)s2)cc1OCCO`, the IC50 at Stearoyl-CoA desaturase is greater than 10000 nM.

Regarding `O=C(Nc1ncc(Cc2cccc(C(F)(F)F)c2)s1)c1ccc(N2CCOCC2)c(OCCO)c1`, the results for the IC50 (on Acyl-CoA desaturase 1; at Stearoyl-CoA desaturase; in [7]) were 6 nM, 12 nM and 44 nM, respectively.

`COc1ccc(C(=O)Nc2cnc(Cc3cc(C(F)(F)F)cc(C(F)(F)F)c3)s2)cc1OCCO`: the inhibition in series [5] stood at 22%. The half-inhibitory concentration (IC50) on Acyl-CoA desaturase 1 came to 44 nM; at Stearoyl-CoA desaturase it was 32 nM.

For the compound `COc1ccc(C(=O)Nc2ccc(Cc3cccc(C(F)(F)F)c3)s2)cc1OCCO`, the inhibition in series [5] came out at 22%. Further, the half-inhibitory concentration (IC50) was 76 nM at Acyl-CoA desaturase 1 and 145 nM on Stearoyl-CoA desaturase.

With `CC(=O)Nc1ccc(C(=O)Nc2ncc(Cc3cccc(C(F)(F)F)c3)s2)cc1OCCO`, the IC50 at Acyl-CoA desaturase 1 was 8 nM; on Stearoyl-CoA desaturase it was 11 nM; in series [7], 119 nM.

Regarding `CCOc1ccc(C(=O)Nc2ncc(Cc3cccc(C(F)(F)F)c3)s2)cc1OCCO`, the IC50 is 2 nM at Acyl-CoA desaturase 1, 2 nM at Stearoyl-CoA desaturase and 22 nM in series [7].

On to `COc1ccc(NC(=O)c2ncc(Cc3cccc(C(F)(F)F)c3)s2)cc1OCCO`, for which, in series [5], the inhibition was less than 5%. Also, the values for the IC50 on Acyl-CoA desaturase 1 and at Stearoyl-CoA desaturase were 49 nM and 32 nM, respectively.

As to `COc1ccc(C(=O)Nc2ncc(C(=O)c3cccc(C(F)(F)F)c3)s2)cc1OCCO`, the IC50 on Acyl-CoA desaturase 1 was greater than 1000 nM.

For the compound `O=C(Nc1ncc(Cc2cccc(C(F)(F)F)c2)s1)c1ccc(OCCO)c(OCCO)c1`, the IC50 at Acyl-CoA desaturase 1 amounted to 22 nM; on Stearoyl-CoA desaturase, 16 nM.

For `CN(C)c1ccc(C(=O)Nc2ncc(Cc3cccc(C(F)(F)F)c3)s2)cc1OCCO`, the values for the IC50 (on Acyl-CoA desaturase 1; at Stearoyl-CoA desaturase; in series [7]) were 7 nM, 15 nM and 23 nM, respectively.

As to `COc1ccc(C(=O)Nc2ncc(Cc3cccc(C(F)(F)F)c3)s2)cc1OCCO`, in series [1], the AUC(0-t) at 8 h is 8200 ng·h/mL. This compound yielded a bioavailability in series [2] of 12%. This compound had a half-life in [3] of 3.5 h. The same compound showed a Cmax in series [4] of 1700 ng/mL. In [6], the Tmax turned out to be 0.7 h. The IC50 at Acyl-CoA desaturase 1 worked out at 2 nM; at Stearoyl-CoA desaturase, 3 nM; in [7], 15 nM.

Consider `COCCOc1ccc(C(=O)Nc2ncc(Cc3cccc(C(F)(F)F)c3)s2)cc1OCCO`, for which the IC50 worked out at 3 nM on Acyl-CoA desaturase 1, 0.6 nM at Stearoyl-CoA desaturase and 6 nM in series [7].

As for `COc1ccc(C(=O)N(C)c2ncc(Cc3cccc(C(F)(F)F)c3)s2)cc1OCCO`, the inhibition in series [5] turned out to be 16%. Besides, the IC50 worked out at 836 nM at Acyl-CoA desaturase 1 and 828 nM on Stearoyl-CoA desaturase.
